Assay outcomes: PubChem BioAssay, several laboratories
APP 5'UTR act: activators of APP 5'UTR luciferase reporter, primary screen, SH-SY5Y cells | SH-SY5Y APP 5'UTR luciferase reporter, luminescence; zero percent = DMSO vehicle wells | 190,000 tested, 1% active | activation, % at 2 µM;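 active means activation above a set limit, based on mean plus 3 SD of controls, cut at about 140% in these data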
STAT1 activator: STAT1 signaling activators, primary screen, cell-based, HTS, luciferase reporter; NIH 3T3 STAT1-luciferase reporter, IFN-gamma, luminescence; 100% = IFN-gamma alone, no compound; 200,000 tested, 2.6% active; activation (% of control), % at 5.5 µM; AID 932, 2007;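 active means activation above the screen-wide mean activation plus 3 SD, cut at about 130% in these data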
STAT3 inh-1: IL-6 driven STAT3 reporter inhibitors, primary screen, U3A cells, luciferase, luminescence, MLSCN library | IL-6 STAT3-luciferase reporter; host cell line lacks STAT1 | inhibition, % at 5.5 µM | 190,000 tested, 0.89% active | AID 862, 2007;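 active means inhibition above the mean inhibition across all screened compounds plus 3 SD, cut at about 44% in these data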
STAT3 act: IL-6 driven STAT3 reporter potentiators, primary screen, U3A cells, luciferase, luminescence, MLSCN library. IL-6 STAT3-luciferase reporter; 100% = signal with IL-6 EC80 alone. activation (% of control), % at 5.6 µM. 190,000 tested, 0.91% active. AID 871, 2007;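 active means activation above the screen-wide mean of compound activation plus 3 SD, cut at about 130% in these data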
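Assay system – human STAT1-deficient U3A cells with stable STAT3-luciferase reporter · Also added – IL-6 (33 ng/mL) · Schedule – compound 1 h, then IL-6 6 h at 37 °C · Technique – reporter luminescence signal · Evaluation – % activation versus median of IL-6-stimulated wells · Benchmarks – IL-6-only wells as 100% reference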
STAT1 inh: STAT1 signaling inhibitors, primary screen, cell-based, HTS, luciferase reporter. inhibition, % at 5.5 µM. NIH 3T3 STAT1-luciferase reporter, IFN-gamma, luminescence. 200,000 tested, 0.35% active;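 active means inhibition above a set limit, the mean inhibition across all tested compounds plus 3 SD, cut at about 34% in these data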
NF-kB expr up: activators of NF-kB expression in neurons, primary screen, cell-based, HTS; fold change at 12.5 µM; 190,000 tested, 1.6% active; human neuronal cells, NF-kB reporter expression; hits give high values; in the data active means fold change above about 3.3
STAT3 inh-2: STAT3 reporter inhibitors, retest of hits, confirmation, U3A cells, luciferase, luminescence; shares compounds with STAT3 inh-1; IL-6 STAT3 luciferase reporter; cell line lacks STAT1; inhibition, % at 5.7 µM; 1,200 tested, 45% active; AID 1265, 2008;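 active means inhibition above the hit cutoff computed for the primary STAT3 screen, cut at about 44% in these data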
NFkB inh STAT3ct: NF-kB reporter inhibitors in human cells, confirmation, counter-screen for STAT3 inhibitor project, cell-based, HEK293T, luciferase, TNF-alpha stimulus; shares compounds with STAT3 inh-1; TNF-alpha induced; inhibition, % at 5.7 µM; 1,200 tested, 36% active; AID 1308, 2008;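 active means inhibition above the mean of solvent-only control wells plus 3 SD, cutoff set per campaign, cut at about 13% in these data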
STAT1 inh STAT3c: STAT1 reporter inhibitors, IFN-gamma induced, confirmation, counter-screen for STAT3 inhibitor project, cell-based, NIH 3T3, luciferase luminescence; shares compounds with STAT3 inh-1; NIH 3T3 STAT1-luciferase reporter; inhibition, % at 5.7 µM; 1,200 tested, 27% active; AID 1317, 2008;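 active means inhibition above the mean plus 3 SD of solvent-only control wells, limit set per screening run, cut at about 16% in these data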
STAT1 act conf: STAT1 signaling activators, confirmation, cell-based, HTS, luciferase reporter. shares compounds with STAT1 activator. NIH 3T3 STAT1-luciferase reporter, IFN-gamma potentiation, luminescence; 100% = IFN-gamma EC80 alone, no compound. activation (% of control), % at 5.7 µM. 1,200 tested, 97% active;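 active means activation above a set limit carried over from the earlier primary STAT1 screen, cut at about 140% in these data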
NFkB act: NF-kB reporter activators, TNF-alpha stimulated, counter-screen for STAT1 activator project, cell-based, HEK293T, luciferase luminescence; shares compounds with STAT1 activator; 100% = TNF-alpha with vehicle only; activation (% of control), % at 5.7 µM; 1,200 tested, 43% active; AID 1306, 2008;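 active means activation above the mean of solvent-only control wells plus 3 SD, set per campaign, cut at about 130% in these data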;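 further: TNF-alpha given at a submaximal dose yielding about 80% of full reporter signal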
STAT3 act STAT1c: STAT3 reporter activation by STAT1 hits, confirmation, counter-screen for STAT1 activator project, U3A cells, luciferase, luminescence; 1,200 tested, 46% active; AID 1316, 2008; IL-6; cells lack STAT1; 100 = IL-6 alone, no compound effect; activation (% of control), % at 5.7 µM; shares compounds with STAT1 activator;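 active means activation above the solvent-only control well mean plus 3 SD, set per plate batch, cut at about 110% in these data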;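 further: higher means more STAT3 reporter activation so hits are non-selective activators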
Hits are given with their value; - = inactive; . = not tested or not shown. Sampled rows, rich in hits. Any-hit rate of the full collection: about 4.9%.

SMILES	APP 5'UTR act	STAT1 activator	STAT3 inh-1	STAT3 act	STAT1 inh	NF-kB expr up	STAT3 inh-2	NFkB inh STAT3ct	STAT1 inh STAT3c	others
Nc1nc2c(Cl)ccc(Cl)c2s1	-	-	46	-	-	-	-	-	-
N#C/C(=C\c1ccc(N2CCOCC2)o1)c1nc2ccccc2[nH]1	156	160	66	-	-	-	-	-	-	STAT1 act conf=255;NFkB act=-;STAT3 act STAT1c=-
O=C(CCCCCn1c(=S)[nH]c2ccc(N3CCOCC3)cc2c1=O)NCc1cccc(Cl)c1	-	-	-	-	-	-	.	.	.
O=C(Nc1ccc(Br)cc1)c1ccc(CSC2=NCCS2)cc1	-	-	56	-	-	-	-	-	-
O=C(O)/C=C/c1cnn(-c2ccccc2)c1	-	-	45	-	-	-	-	-	-
S=C(NCCc1ccccc1)Nc1cccc2cnccc12	-	-	68.1	-	-	-	72.9	24.6	23.0
COC(=O)c1ccc(CC(=O)c2nc3ccccc3s2)cc1	-	-	-	-	-	-	.	.	.
Cc1ccc2nc(SCCC(=O)O)cc(C)c2c1	-	-	-	-	-	-	.	.	.
C/C(=N\NC(=O)c1csc(C)c1C)c1ccc(C)s1	-	-	-	-	-	-	.	.	.
C=CCN=C1NN=C(c2cc(C)n(CC=C)c2C)CS1	-	-	74	-	-	-	50	26	-
CCOC(=O)/C(C#N)=C\c1cc(C)n(-c2ccccc2)c1C	136	165	45	-	-	-	-	-	-	STAT1 act conf=238;NFkB act=-;STAT3 act STAT1c=115
CC1CN(C(=O)c2cccc(COc3ccc(Br)cc3)c2)CC(C)O1 (centres undefined)	-	-	-	-	-	-	.	.	.
CCCN(CCC)CCNC(=O)C(NS(=O)(=O)c1ccc2c(c1)CCC(=O)N2)c1ccccc1 (centres undefined)	-	-	-	-	-	-	.	.	.
O=C(COC(=O)c1ccc(S(=O)(=O)N2CCCC2)cc1)NCc1ccccc1	-	-	-	-	-	-	.	.	.
Cc1cnnn1-c1ccc(C(=O)CCl)cc1	-	-	-	-	-	-	.	.	.
O=C(NCC1CCCC(CNC(=O)N2CCc3ccccc32)C1)N1CCc2ccccc21 (centres undefined)	-	-	-	-	-	-	.	.	.
COc1ccc(CC(=O)Nc2cccc(SC)c2)cc1OC	-	-	47	-	-	-	44	-	-
CCc1c(C)c2ccc(OCC(=O)OC(C)C)c(C)c2oc1=O	-	-	56	-	-	-	48	-	-
Brc1ccc2ncnc(NCc3ccccc3)c2c1	-	-	-	-	-	-	.	.	.
CC1CC(=O)C=C(O)C1C(=O)OC(C)(C)C (centres undefined)	-	-	-	-	-	-	.	.	.
C=CCn1c(C)cc(C(=O)COc2ccc(C)nc2[N+](=O)[O-])c1C	-	-	54.3	-	-	-	-	-	-
Cc1cc(C)c(S(=O)(=O)Nc2cccc(/C=C/C(=O)O)c2)c(C)c1	-	-	-	-	-	-	.	.	.
CCOC(=O)COc1ccc2c(C)cc(=O)oc2c1C(=O)c1ccccc1	-	-	-	-	-	-	.	.	.
CCN1CCN(C(=S)c2ccc(-c3ccccc3)cc2)CC1	-	-	47	-	-	-	-	-	-
O=[N+]([O-])c1ccc(/C=N/N=C/c2ccc([N+](=O)[O-])o2)o1	-	182	58	-	-	-	-	-	-	STAT1 act conf=135;NFkB act=138;STAT3 act STAT1c=-
SMILES	APP 5'UTR act	STAT1 activator	STAT3 inh-1	STAT3 act	STAT1 inh	NF-kB expr up	STAT3 inh-2	NFkB inh STAT3ct	STAT1 inh STAT3c	others
Cc1ccc(Oc2ccc(C(=O)NCc3ccncc3)cc2)cc1	-	-	52.1	-	-	-	44.0	-	-
CCN(CC)S(=O)(=O)c1ccc(C(=O)OCC(=O)Nc2ccc(-c3nc4ccc(C)cc4s3)cc2)cc1	151	153	47	-	-	-	-	-	-	STAT1 act conf=175;NFkB act=-;STAT3 act STAT1c=-
Cc1cc(Cl)ccc1OC(C)C(=O)NCCCn1ccnc1 (centres undefined)	-	-	-	-	-	-	.	.	.
O=C(Nc1nnc(-c2ccco2)s1)C1CC1	-	-	-	-	-	-	.	.	.
COc1ccc(C(=O)N=c2nc3ccccn3s2)cc1	-	182	57	-	-	-	-	-	-	STAT1 act conf=313;NFkB act=-;STAT3 act STAT1c=-
COc1cccc(-c2nnc(-c3ccc(C)o3)o2)c1	164	-	55	-	-	4.2	-	-	-
Cc1cccc2cc3c(N)c(C#N)sc3nc12	-	-	50.2	-	-	-	-	-	-
N/C(Cc1cccc2ccccc12)=N\OC(=O)c1cccs1	-	-	-	-	-	-	.	.	.
O=C1C(C=Nc2ccc(F)cc2)=C(O)c2ccccc21	148	149	51	-	-	7.1	-	-	-
Cc1cc(C(=O)CSc2nnc(-c3cccs3)o2)c(C)n1-c1ccccc1	-	-	47	-	-	-	-	17	-
Cc1cnc(NC(=O)c2sc3ccccc3c2Cl)s1	-	159	64	-	-	4.6	-	24	-	STAT1 act conf=172;NFkB act=-;STAT3 act STAT1c=-
O=C(COC(=O)Cc1c[nH]c2ccccc12)Nc1cccc2ccccc12	-	-	-	-	-	-	.	.	.
